Source: PubChem
A selection: hits, their analogues and other compounds. The true share with any hit is near 4.9%.
APP 5'UTR act: APP 5'UTR luciferase reporter activation; SH-SY5Y APP 5'UTR luciferase reporter, luminescence; zero percent = DMSO vehicle wells; activation, % at 2 µM; actives 1% (n = 190,000); AID 1276;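 active means activation above a set limit, based on mean plus 3 SD of controls, cut at about 140% in these data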
STAT1 act: activators of IFN-gamma induced STAT1 signaling; NIH 3T3 STAT1-luciferase reporter, luminescence; 100% = IFN-gamma alone, no compound; activation (% of control), % at 5.5 µM; actives 2.6% (n = 200,000);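 active means activation above the screen-wide mean activation plus 3 SD, cut at about 130% in these data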;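 further: raw ratio to IFN-gamma control signal so 100% means no change and 0% no light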
STAT3 blocker: inhibitors of IL-6 induced STAT3 signaling; U3A cells, IL-6 STAT3-luciferase reporter, luminescence; host cell line lacks STAT1; inhibition, % at 5.5 µM; actives 0.89% (n = 190,000); AID 862;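 active means inhibition above the mean inhibition across all screened compounds plus 3 SD, cut at about 44% in these data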;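 further: 0% = DMSO only wells and 100% = 100 µM nifuroxazide control wells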
NF-kB neuron act: compounds increasing NF-kB expression in human neuronal cells. actives 1.6% (n = 190,000). AID 1239. fold change at 12.5 µM. NF-kB reporter expression; hits give high values; in the data active means fold change above about 3.3
STAT1 blocker: inhibitors of IFN-gamma induced STAT1 signaling; NIH 3T3 STAT1-luciferase reporter, luminescence; inhibition, % at 5.5 µM; actives 0.35% (n = 200,000);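 active means inhibition above a set limit, the mean inhibition across all tested compounds plus 3 SD, cut at about 34% in these data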;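 further: 0% = IFN-gamma with DMSO and 100% = IFN-gamma with 300 µM nifuroxazide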
STAT3 act: increases IL-6 driven STAT3 reporter signal; U3A cells, IL-6 STAT3-luciferase reporter, luminescence; 100% = signal with IL-6 EC80 alone; activation (% of control), % at 5.6 µM; actives 0.91% (n = 190,000); AID 871;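 active means activation above the screen-wide mean of compound activation plus 3 SD, cut at about 130% in these data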;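 further: 0% = background luminescence of wells with medium and substrate only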
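Test system: Human STAT1-deficient U3A cells with stable STAT3-luciferase reporter | Also added: Interleukin-6, 33 ng/mL | Timing: Compound pre-incubation 1 h before IL-6, then 6 h stimulation at 37 °C | Technique: Luciferase reporter luminescence | Read-out: Percent of IL-6-only median luminescence | Benchmarks: IL-6-only wells as 100% reference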
STAT1 act conf: confirmation of STAT1 signaling activators | shares compounds with STAT1 act | NIH 3T3 STAT1-luciferase reporter, IFN-gamma potentiation, luminescence; 100% = IFN-gamma EC80 alone, no compound | activation (% of control), % at 5.7 µM | actives 97% (n = 1,200) | AID 1262;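 active means activation above a set limit carried over from the earlier primary STAT1 screen, cut at about 140% in these data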;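 further: simple ratio to median IFN-gamma plus DMSO wells so 0% means no light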
NFkB act STAT1ct: counter-screen for STAT1 activators: NF-kappaB activation; shares compounds with STAT1 act; HEK293T NF-kB luciferase reporter, TNF-alpha stimulated, luminescence; 100% = TNF-alpha with vehicle only; activation (% of control), % at 5.7 µM; actives 43% (n = 1,200); AID 1306;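 active means activation above the mean of solvent-only control wells plus 3 SD, set per campaign, cut at about 130% in these data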;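 further: TNF-alpha given at a submaximal dose yielding about 80% of full reporter signal; values are well signal over median control so 100% means no change and 0% no light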
STAT3 act 2: counter-screen for STAT1 activators: human STAT3 activation | shares compounds with STAT1 act | U3A cells STAT3-luciferase reporter, IL-6, luminescence; cells lack STAT1; 100 = IL-6 alone, no compound effect | activation (% of control), % at 5.7 µM | actives 46% (n = 1,200);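 active means activation above the solvent-only control well mean plus 3 SD, set per plate batch, cut at about 110% in these data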;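 further: 0% = no luminescence and 100% = median IL-6 plus DMSO wells; higher means more STAT3 reporter activation so hits are non-selective activators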
* hit, by the source's call; nt = no result given.

SMILES | APP 5'UTR act | STAT1 act | STAT3 blocker | NF-kB neuron act | STAT1 blocker | STAT3 act | STAT1 act conf | NFkB act STAT1ct | STAT3 act 2
COc1ccc(-c2nc3cc(NC(=O)c4ccc5c(c4)OCO5)ccc3o2)cc1 | 21.1 | 107.3 | 19.5 | 1.37 | -8.0 | 87.0 | nt | nt | nt
CCCCn1[nH]c(-c2ccccc2)cc1=O | -12.5 | 90.3 | 6.6 | 1.24 | 11.0 | 96.8 | nt | nt | nt
Cc1ccc(S(=O)(=O)N2CCC(C(=O)O)CC2)cc1 | 17.1 | 106.2 | -5.5 | 0.98 | -8.9 | 107.7 | nt | nt | nt
Cc1cc(C)c(Cn2cnc3ccccc32)c(C)c1 | -1.8 | 99.0 | 15.7 | 1.08 | -0.3 | 93.0 | nt | nt | nt
CCNC(=O)C(=O)NCc1ccncc1 | 12.7 | 94.9 | -2.7 | 1.09 | 4.0 | 103.3 | nt | nt | nt
COc1ccc(OC)c(NC(=O)C(C)Oc2ccc(Br)cc2)c1 (stereo unspecified) | -4.2 | 88.8 | 14.0 | 1.26 | 9.5 | 92.2 | nt | nt | nt
COc1ccc(C(=O)Nc2ccc3cn[nH]c3c2)c(OC)c1 | 133.6 | 164.0* | -9.9 | 2.66 | -70.9 | 109.4 | 185.2* | 133.6* | 116.0*
CCCCNc1nc(N)nc(-c2cc(Cl)ccc2O)n1 | 155.2* | 178.2* | -7.0 | 1.61 | -88.5 | 110.5 | 229.6* | 145.4* | 153.6*
CC(=O)c1cccc(Nc2ccc(-c3ccccc3F)nn2)c1 | 134.4 | 152.1* | 0.6 | 2.06 | -58.0 | 100.6 | 178.8* | 129.5 | 103.1
COc1cccc(NC(=S)/C(=C(\[O-])c2ccc([N+](=O)[O-])cc2)[n+]2ccccc2)c1 | -3.7 | 106.3 | 4.6 | 1.13 | -6.8 | 100.1 | nt | nt | nt
O=C(NN=C1CCCC1)c1cccs1 | 87.7 | 156.0* | -14.5 | 1.14 | -63.8 | 112.2 | 114.4 | 109.0 | 99.9
Cc1ccc(/C=C/C(=O)Nc2ccccc2C(N)=O)cc1 | 183.4* | 152.5* | 32.6 | 5.32* | -59.8 | 74.7 | 179.8* | 111.9 | 88.1
NC(=O)c1oc2ccccc2c1NC(=O)C1COc2ccccc2O1 (stereo unspecified) | 24.4 | 119.0 | 25.8 | 1.19 | -22.6 | 83.2 | nt | nt | nt
O=C1OC(Cc2ccccn2)C(O)=C1C1=NCCCCN1 (stereo unspecified) | 105.4 | 152.0* | -3.3 | 2.12 | -58.1 | 103.5 | 150.6* | 114.6 | 114.4*
COc1ccc(C)cc1NC(=O)C(Sc1nnc(-c2ccncc2)n1-c1ccc(Cl)cc1)c1ccccc1 (stereo unspecified) | -9.2 | 82.7 | -0.9 | 0.6 | 19.1 | 103.5 | nt | nt | nt
O=[N+]([O-])c1ccccc1/C=C/C=N/N1CCCCC1 | 99.2 | 155.1* | 7.2 | 4.48* | -59.6 | 97.3 | 177.9* | 129.7 | 111.3*
CCOc1ccc(NC(=O)c2cccs2)c([N+](=O)[O-])c1 | 58.2 | 152.1* | 2.7 | 3.01 | -58.0 | 106.5 | 189.4* | 132.8 | 105.4
Cc1cc(C(=O)N2CCc3ccccc32)c2cc(F)ccc2n1 | 8.0 | 104.5 | -13.5 | 1.09 | -5.0 | 114.5 | nt | nt | nt
CCOc1cc(/C=C(\C#N)C(=O)NCc2cccnc2)ccc1O | -14.9 | 95.3 | 6.9 | 1.06 | 4.2 | 100.1 | nt | nt | nt
Cc1cc(C)n2nc(C(=O)NNC(=O)c3ccccc3)nc2n1 | 3.6 | 104.0 | 4.0 | 1.21 | -4.4 | 101.6 | nt | nt | nt
COc1ccc(-c2nnn(Cc3ccccc3F)n2)cc1 | 117.8 | 163.0* | -1.4 | 2.94 | -64.5 | 103.0 | 176.2* | 133.3* | 114.4*
Cc1nc2ccc([N+](=O)[O-])cc2[nH]1 | 47.4 | 95.4 | 1.7 | 0.95 | 3.8 | 99.9 | nt | nt | nt
C=CCN(C(=O)c1csnn1)C(C(=O)NC(C)(C)C)c1ccncc1 (stereo unspecified) | 6.2 | 111.2 | 8.0 | 1.23 | -13.6 | 97.6 | nt | nt | nt
